Assay results as given in ChEMBL document CHEMBL1146231, “Novel semisynthetic derivative of antibiotic Eremomycin active against drug-resistant gram-positive pathogens including Bacillus anthracis” (J Med Chem, 2007).
In brackets after ≈: the same amount, converted by molar mass.

Assays:
Assay type in all cases: functional
[1] = test system: Staphylococcus haemolyticus; assay: Antimicrobial activity against Staphylococcus haemolyticus 602 isolate
How it was run: (§1)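 MICs were run by broth microdilution as recommended by NCCLS, in cation-adjusted Mueller-Hinton broth. Compound was serially diluted 2-fold, over a final range of 64 to 0.03 µg/mL after inoculation.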

[2] = test system: Enterococcus faecalis; assay: Antimicrobial activity against vancomycin-susceptible Enterococcus faecalis 559 isolate; how it was run: as §1
[3] = test system: Enterococcus faecium; assay: Antimicrobial activity against vancomycin-resistant Enterococcus faecium 569 isolate; how it was run: as §1
[4] = test system: Staphylococcus aureus; assay: Antimicrobial activity against glycopeptide intermediate resistant Staphylococcus aureus 3798 isolate; how it was run: as §1
[5] = test system: Staphylococcus aureus; assay: Antimicrobial activity against glycopeptide intermediate resistant Staphylococcus aureus 3793 isolate; how it was run: as §1
[6] = test system: Staphylococcus epidermidis; assay: Antimicrobial activity against Staphylococcus epidermidis 533 isolate; how it was run: as §1
[7] = test system: Enterococcus faecium; assay: Antimicrobial activity against vancomycin-susceptible Enterococcus faecium 568 isolate; how it was run: as §1
[8] = test system: Enterococcus faecalis; assay: Antimicrobial activity against vancomycin-resistant Enterococcus faecalis 560 isolate; how it was run: as §1
[9] = test system: Enterococcus faecalis; assay: Antimicrobial activity against vancomycin-resistant Enterococcus faecalis Enfa_vre-2 isolate; how it was run: as §1
[10] = test system: Enterococcus faecalis; assay: Antimicrobial activity against vancomycin-susceptible Enterococcus faecalis Enfa_29212 isolate; how it was run: as §1
[11] = test system: Enterococcus faecalis; assay: Antimicrobial activity against vancomycin-resistant Enterococcus faecalis Enfa_t29862 isolate; how it was run: as §1
[12] = test system: Staphylococcus aureus; assay: Antimicrobial activity against methicillin-resistant Staphylococcus aureus Stau_HIP5827 isolate; how it was run: as §1
[13] = test system: Escherichia coli; assay: Antimicrobial activity against Escherichia coli Esco_25922 isolate

## CN[C@H](CC(C)C)C(=O)N[C@H]1C(=O)N[C@@H](CC(N)=O)C(=O)N[C@H]2C(=O)N[C@H]3C(=O)N[C@H](C(=O)N[C@H](C(=O)NC4C5CC6CC(C5)CC4C6)c4cc(O)cc(O)c4-c4cc3ccc4O)[C@H](O)c3ccc(c(Cl)c3)Oc3cc2cc(c3O[C@H]2O[C@@H](CO)[C@H](O)[C@@H](O)[C@@H]2O[C@H]2C[C@@](C)(N)C(O)[C@@H](C)O2)Oc2ccc(cc2Cl)[C@H]1O (stereo partly drawn)
[1]
  MIC: 1 µg/mL (≈ 0.632 µM)
[2]
  MIC: 0.5 µg/mL (≈ 0.316 µM)
[3]
  MIC: 64 µg/mL (≈ 40.4 µM)
[4]
  MIC: 4 µg/mL (≈ 2.53 µM)
[5]
  MIC: 4 µg/mL (≈ 2.53 µM)
[6]
  MIC: 1 µg/mL (≈ 0.632 µM)
[7]
  MIC: 0.5 µg/mL (≈ 0.316 µM)
[8]
  MIC: 64 µg/mL (≈ 40.4 µM)

## CN[C@H](CC(C)C)C(=O)N[C@H]1C(=O)N[C@@H](CC(N)=O)C(=O)N[C@H]2C(=O)N[C@H]3C(=O)N[C@H](C(=O)N[C@H](C(=O)NC(C)C4C5CC6CC(C5)CC4C6)c4cc(O)cc(O)c4-c4cc3ccc4O)[C@H](O[C@@H]3C[C@@](C)(N)[C@H](O)[C@@H](C)O3)c3ccc(cc3)Oc3cc2cc(c3O[C@H]2O[C@@H](CO)[C@H](O)[C@@H](O)[C@@H]2O[C@H]2C[C@](C)(N)[C@@H](O)[C@H](C)O2)Oc2ccc(cc2Cl)[C@H]1O (stereo partly drawn)
[1]
  MIC: 1 µg/mL (≈ 0.582 µM)
[2]
  MIC: 1 µg/mL (≈ 0.582 µM)
[3]
  MIC: 16 µg/mL (≈ 9.31 µM)
[4]
  MIC: 2 µg/mL (≈ 1.16 µM)
[5]
  MIC: 4 µg/mL (≈ 2.33 µM)
[6]
  MIC: 0.5 µg/mL (≈ 0.291 µM)
[7]
  MIC: 0.5 µg/mL (≈ 0.291 µM)
[8]
  MIC: 16 µg/mL (≈ 9.31 µM)

## CN[C@H](CC(C)C)C(=O)N[C@H]1C(=O)N[C@@H](CC(N)=O)C(=O)N[C@H]2C(=O)N[C@H]3C(=O)N[C@H](C(=O)N[C@H](C(=O)O)c4cc(O)cc(O)c4-c4cc3ccc4O)[C@H](O[C@@H]3C[C@@](C)(N)[C@H](O)[C@@H](C)O3)c3ccc(cc3)Oc3cc2cc(c3O[C@H]2O[C@@H](CO)[C@H](O)[C@@H](O)[C@@H]2O[C@H]2C[C@](C)(N)[C@@H](O)[C@H](C)O2)Oc2ccc(cc2Cl)[C@H]1O [EREMOMYCIN]
[1]
  MIC: 0.25 µg/mL (≈ 0.16 µM)
[2]
  MIC: 0.5 µg/mL (≈ 0.321 µM)
[3]
  MIC: > 128 µg/mL
[4]
  MIC: 8 µg/mL (≈ 5.13 µM)
[5]
  MIC: 8 µg/mL (≈ 5.13 µM)
[6]
  MIC: 0.25 µg/mL (≈ 0.16 µM)
[7]
  MIC: 0.5 µg/mL (≈ 0.321 µM)
[8]
  MIC: > 128 µg/mL

## CN[C@H](CC(C)C)C(=O)N[C@H]1C(=O)N[C@@H](CC(N)=O)C(=O)N[C@H]2C(=O)N[C@H]3C(=O)N[C@H](C(=O)N[C@H](C(=O)NCC4C5CC6CC(C5)CC4C6)c4cc(O)cc(O)c4-c4cc3ccc4O)[C@H](O[C@@H]3C[C@@](C)(N)[C@H](O)[C@@H](C)O3)c3ccc(cc3)Oc3cc2cc(c3O[C@H]2O[C@@H](CO)[C@H](O)[C@@H](O)[C@@H]2O[C@H]2C[C@](C)(N)[C@@H](O)[C@H](C)O2)Oc2ccc(cc2Cl)[C@H]1O (stereo partly drawn)
[1]
  MIC: 0.5 µg/mL (≈ 0.293 µM)
[2]
  MIC: 1 µg/mL (≈ 0.586 µM)
[3]
  MIC: 16 µg/mL (≈ 9.38 µM)
[4]
  MIC: 2 µg/mL (≈ 1.17 µM)
[5]
  MIC: 1 µg/mL (≈ 0.586 µM)
[6]
  MIC: 0.5 µg/mL (≈ 0.293 µM)
[7]
  MIC: 0.5 µg/mL (≈ 0.293 µM)
[8]
  MIC: 16 µg/mL (≈ 9.38 µM)

## CN[C@H](CC(C)C)C(=O)N[C@H]1C(=O)N[C@@H](CC(N)=O)C(=O)N[C@H]2C(=O)N[C@H]3C(=O)N[C@H](C(=O)N[C@H](C(=O)O)c4cc(O)cc(O)c4-c4cc3ccc4O)[C@H](O)c3ccc(c(Cl)c3)Oc3cc2cc(c3O[C@@H]2O[C@H](CO)[C@@H](O)[C@H](O)[C@H]2O[C@H]2C[C@](C)(N)[C@H](O)[C@H](C)O2)Oc2ccc(cc2Cl)[C@H]1O [VANCOMYCIN]
[1]
  MIC: 2 µg/mL (≈ 1.38 µM)
[2]
  MIC: 1 µg/mL (≈ 0.69 µM)
[3]
  MIC: > 128 µg/mL
[9]
  MIC: > 64 µg/mL
[4]
  MIC: 8 µg/mL (≈ 5.52 µM)
[5]
  MIC: 16 µg/mL (≈ 11 µM)
[10]
  MIC: 2 µg/mL (≈ 1.38 µM)
[11]
  MIC: > 64 µg/mL
[12]
  MIC: 8 µg/mL (≈ 5.52 µM)
[13]
  MIC: > 50 µg/mL
[8]
  MIC: > 128 µg/mL
